Assay outcomes deposited in PubChem BioAssay by several laboratories.
GASC-1 inh: inhibitors of human GASC-1 (JMJD2C) demethylase. Q9H3R0. GST-JMJD2C(1-420) H3K9me3 demethylation, DELFIA europium. inhibition, % at 2.35 µM. 330,000 compounds, 0.069% hits. AID 2099;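 active = more than half of a compound's replicate wells show inhibition beyond 50%, single wells judged on their own value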;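 also: signal counts dimethyl H3K9 product captured on neutravidin plate; 0% = median of DMSO wells and 100% = 0.3 times that DMSO median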
Target sequence (Q9H3R0 1-420 limits assumed): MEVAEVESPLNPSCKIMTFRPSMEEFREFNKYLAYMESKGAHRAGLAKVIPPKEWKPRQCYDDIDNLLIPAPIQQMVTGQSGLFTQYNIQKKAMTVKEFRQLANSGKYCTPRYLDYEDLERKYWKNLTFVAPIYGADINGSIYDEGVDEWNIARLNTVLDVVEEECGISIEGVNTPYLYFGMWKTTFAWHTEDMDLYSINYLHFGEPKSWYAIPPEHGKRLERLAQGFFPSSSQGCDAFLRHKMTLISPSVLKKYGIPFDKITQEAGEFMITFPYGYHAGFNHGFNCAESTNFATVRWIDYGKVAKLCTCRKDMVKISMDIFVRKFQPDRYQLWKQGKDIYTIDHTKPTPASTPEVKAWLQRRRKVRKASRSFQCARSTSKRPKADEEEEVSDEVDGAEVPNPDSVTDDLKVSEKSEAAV
PP5 primary: blocks human protein phosphatase 5 activity. P53041. purified PP5c, OMFP substrate fluorescence. inhibition, % at 6.7 µM. 320,000 compounds, 0.18% hits. AID 1987;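 active = inhibition above the campaign's mean inhibition across all tested compounds plus 3 SD, cut at about 9.5% in these data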;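 also: 0% = DMSO only and 100% = 100 µM cantharidin control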
Fh CTSL1 inh: cathepsin L1 inhibition, PFM18AAP counter-screen; recombinant F. hepatica cathepsin L1, Z-Leu-Arg-MCA fluorescence; inhibition, % at 5.96 µM; 300,000 compounds, 0.49% hits;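 active = inhibition above the mean of all tested compounds plus 3 SD, set per screening campaign, cut at about 17% in these data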;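 also: 0% = plate median of test compound wells and 100% = 1 µM Z-Phe-Ala-diazomethylketone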
H9c2 protect: modulators protecting cardiomyocytes from myocardial damage | 360,000 compounds, 0.63% hits | AID 588492 | protection from H2O2 cell death, % at 20 µM | H9c2 cardiomyocytes, H2O2 injury protection, ATPLite, 2 h;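 active = compounds giving at least 50% protection of heart cells from peroxide-induced death in the single-dose screen, raw or plate-pattern-corrected value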;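 also: 0% = DMSO wells with peroxide and 100% = DMSO wells without peroxide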
T cruzi inh: T. cruzi replication inhibition; 300,000 compounds, 1.4% hits; inhibition, % (test concentration not listed); T. cruzi beta-gal in NIH3T3, luminescence, 90 h;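 active = mean inhibition across valid replicates above about 55%, limit read from the data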;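 also: signal also drops with host cell toxicity which is not excluded here; 0% = plate median of DMSO wells and 100% = zero luminescence signal; higher percent means less beta-gal luminescence so fewer parasites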
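System: NIH/3T3 fibroblasts plus reporter T. cruzi. Medium: DMEM plus 2% FBS. Probe or stimulus: 5000 reporter trypomastigotes per well. Compound: single 50 nL compound addition per well in DMSO. Incubation: co-culture of at least 90 h after 3 h attachment. Detection: GalScreen β-gal luminescence, detergent lysis, 60 min. Evaluation: parasite load inhibition, %.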
p-CIP stab down: compounds decreasing mouse p/CIP protein stability | Q05BA5 | F442A p/CIP-EGFP cells, EGFP fluorescence, 16 h | decrease of EGFP signal, % at 10 µM | 290,000 compounds, 0.01% hits | AID 1984;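 active = EGFP signal decrease of at least 30% at 10 µM or well 3 SD below plate mean, unless failing retest; inactive = the rest, including hits failing retest or dose response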
PP5 inh confirm: confirmation of human PP5 phosphatase inhibitors. shares compounds with PP5 primary. Purified PP5, fluorogenic phosphatase substrate, fluorescence. inhibition, % at 6.7 µM. 460 compounds, 22% hits. AID 2331; in the data active = inhibition above about 9.5%
PP1 inh counter: counter-screen for PP5 inhibitors: human PP1 phosphatase inhibition; shares compounds with PP5 primary; PP1 enzyme, fluorescent phosphatase substrate; inhibition, % at 6.7 µM; 460 compounds, 4% hits; AID 2355; in the data active = inhibition above about 16%
Target sequence (P62136 whole entry, looked up): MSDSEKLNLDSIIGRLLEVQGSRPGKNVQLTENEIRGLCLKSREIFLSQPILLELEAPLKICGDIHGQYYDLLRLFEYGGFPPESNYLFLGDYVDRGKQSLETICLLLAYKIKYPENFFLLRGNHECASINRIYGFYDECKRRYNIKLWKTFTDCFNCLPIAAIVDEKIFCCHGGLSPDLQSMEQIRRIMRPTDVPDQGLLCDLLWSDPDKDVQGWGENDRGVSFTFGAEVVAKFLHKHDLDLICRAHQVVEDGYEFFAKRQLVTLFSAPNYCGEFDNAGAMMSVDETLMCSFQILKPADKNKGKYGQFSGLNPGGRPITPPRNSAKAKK
Starred values were filed as active, the others as inactive; . = not tested or not shown; ! = a repeat was not active. A selection: hits, their analogues and other compounds. The true share with any hit is near 2.4%.

SMILES | GASC-1 inh | PP5 primary | Fh CTSL1 inh | H9c2 protect | T cruzi inh | p-CIP stab down | PP5 inh confirm | PP1 inh counter
COC(=O)c1[nH]c(C)c(/C(O)=C2\C(=O)C(=O)N(CCN3CCOCC3)C2c2ccccc2OC)c1C (stereo not drawn) | -2.0 | 10.8* | 2.0 | -3.7 | -15.7 | -5.7 | 0.7 | -0.3
COc1ccc(C(=O)Nc2ccc(S(=O)(=O)NC(C)=O)cc2)cc1 | 13.6 | 11.8* | 2.7 | 1.9 | -10.8 | 2.1 | -7.0 | -5.0
COc1cc(Cl)ccc1OC1(C)CCN(Cc2cccc(OC)c2OC)C1 (stereo not drawn) | . | . | . | -15.3 | . | . | . | .
CCc1cccc(C)c1NC(=O)C1C2CCC(O2)C1C(=O)O (stereo not drawn) | -3.9 | 12.2* | 1.2 | 2.9 | -7.3 | 3.9 | 6.9 | 5.9
COc1ccc2c(c1)C(=O)c1ccccc1CO2 | 21.2 | 0.5 | 0.9 | -5.1 | -7.1 | -3.1 | . | .
O=C(NCCCCc1ccccc1)c1ccccc1F | 11.3 | 11.8* | -4.5 | 1.7 | -5.6 | 1.4 | -1.2 | -2.1
CC1(C)Cc2cccc(OCC(=O)Nc3cccnc3Cl)c2O1 | -12.2 | 16.3* | 4.2 | 2.9 | 5.3 | -3.0 | -3.0 | 2.9
O=C(COCC(=O)Nc1cccc(C(F)(F)F)c1)Nc1cccc(C(F)(F)F)c1 | -1.3 | 10.1* | 6.3 | -15.9 | -6.6 | -2.5 | 10.2* | 10.2
CCc1ccc(C(=O)NNC(=S)Nc2ccc(S(N)(=O)=O)cc2)s1 | -23.7 | 14.2* | -0.7 | -3.6 | -6.6 | 0.5 | -1.7 | 0.7
COc1ccc(/C=C/C(=O)NC2CCCCC2C)cc1 (stereo not drawn) | -2.1 | 0.4 | -0.6 | -1.0 | -4.9 | -3.3 | . | .
CCNC(=S)NS(=O)(=O)c1ccc(CC)cc1 | 11.9 | 10.0* | -1.5 | 1.6 | -17.5 | -1.8 | -2.8 | -2.2
Cc1cc(C)cc(OCC(=O)N(C)CC(=O)Nc2ccc(Cl)c(C(F)(F)F)c2)c1 | -4.5 | 10.4* | . | -18.8 | . | . | 4.9 | 6.9
COC(=O)C1=C(C)NC(C)=C(C(=O)OC)C1c1cn(-c2ccccc2)nc1-c1ccco1 | 8.2 | 13.5* | 0.5 | 6.5 | 36.9 | -8.5 | 2.3 | 2.6
CC(C)(C)NC(=O)CSc1nc2cccnc2n1C1CCCCC1 | 42.0 | 14.4* | -2.2 | -0.9 | 10.0 | -2.3 | 0.5 | 0.8
CSc1nc(N)nc2c1ncn2CC(=O)NCCNc1ccc([N+](=O)[O-])cn1 | 41.2 | . | . | -4.3 | . | . | . | .
CCOC(=O)c1c(NC(=O)C2C3CCC(O3)C2C(=O)O)sc2c1CCCC2 (stereo not drawn) | -11.9 | 14.1* | 7.2 | -2.6 | -7.9 | 0.1 | 10.8* | 6.7
Cc1ccc(OC(F)F)c(NC(=O)Nc2cccc(C(F)(F)F)c2)c1 | -7.8 | 13.1* | 1.9 | -21.5 | 55.3* | -19.2 | 4.7 | 3.5
NC(=O)c1ccc(C(F)(F)F)n(Cc2c(Cl)cccc2Cl)c1=O | 80.0 | 11.8* | 2.6 | -6.7 | -2.3 | -4.1 | 6.3 | 8.0
CCc1ccccc1N(C(=O)c1snc(C(N)=O)c1N)C(C(=O)NCC1CCCO1)c1c[nH]c2ccccc12 (stereo not drawn) | 1.4 | 3.1 | -0.9 | -2.7 | 20.7 | -16.6 | . | .
CCOC(=O)C1CCCN(S(=O)(=O)c2ccc(-c3cc(C)no3)s2)C1 (stereo not drawn) | -19.1 | 1.0 | 1.1 | -7.1 | 0.1 | 4.3 | . | .
Nc1nnc(SCc2ccc(F)cc2Cl)s1 | 4.7 | 13.0* | -0.9 | -3.0 | -9.5 | 2.5 | -5.9 | -2.9
Cc1cccc(-c2nnc(NC(=O)c3ccc(Cl)cc3)o2)c1 | 1.8 | 9.6* | 0.5 | 47.2 | -19.3 | -5.7 | 0.7 | 24.0*
CC(C)COC(=O)N1CC(O)CC1C(=O)O (stereo not drawn) | -8.3 | 11.0* | 2.0 | -2.1 | -0.8 | -0.8 | -1.3 | -2.0
CCCn1c(SCC(=O)O)nc2ccccc21 | -10.8 | 0.3 | -0.1 | 1.7 | 0.8 | -11.9 | . | .
CCN1CCN(c2cc(C)c3cc(NC(=S)N4CCCC4)ccc3n2)CC1 | 5.3 | -0.5 | 2.8 | 0.8 | -6.4 | 5.5 | . | .
SMILES | GASC-1 inh | PP5 primary | Fh CTSL1 inh | H9c2 protect | T cruzi inh | p-CIP stab down | PP5 inh confirm | PP1 inh counter
O=C(Nc1c(C(=O)NCc2ccco2)cnn1-c1ccccc1)c1cccc(F)c1 | -0.8 | 10.5* | -0.8 | 15.4 | -5.6 | -8.0 | -7.0 | -4.5
COc1ccc(-c2oc(=O)c3cc(OC)c(OC)cc3c2C#C[C@]2(O)CC[C@H]3[C@@H]4CCc5cc(OC)ccc5[C@H]4CC[C@@]32C)cc1 | 1.0 | . | . | 4.2 | . | . | . | .
CCOC(=O)N1CCC2(CC1)NCCc1c2[nH]c2ccccc12 | -21.5 | 12.4* | 2.4 | 3.9 | -2.5 | -5.6 | -8.5 | -5.6
O=S(=O)(Nc1ccc(C(O)(C(F)(F)F)C(F)(F)F)cc1)c1cccc2cccnc12 | . | . | . | -6.4 | . | . | . | .
COc1ccc(Br)cc1/C=N/NC(=O)Cn1nnnc1N | -4.1 | 1.3 | 2.4 | 4.0 | -16.8 | -4.2 | . | .
COCCOC(=O)c1c(C)oc2ccc(OC(=O)c3cccs3)cc12 | -4.5 | 10.5* | -0.7 | -11.0 | -6.6 | -7.9 | -3.3 | -2.5
COc1ccc(C(=O)Nc2cccc3cccnc23)cc1OC | -2.4 | 1.8 | -0.2 | 25.0 | 18.7 | 4.1 | . | .
CC(C)C[C@H](NC(=O)c1nc[nH]c1C(=O)NCC(=O)OC(C)(C)C)C(=O)OCc1ccccc1 | -5.4 | 12.0* | -0.1 | -11.4 | 0.0 | 4.7 | 8.8 | 8.8
O=S(=O)(c1ccc(OC(F)(F)F)cc1)N1CCC(O)(c2cccc(C(F)(F)F)c2)CC1 | -20.1 | 10.6* | 7.0 | -13.4 | 36.3 | -19.6 | 6.5 | 8.4
CN(C)c1ccc(C(c2ccc(N(C)C)cc2)C(O)c2ccccc2)cc1 (stereo not drawn) | . | . | . | 2.7 | . | . | . | .
Cc1ccc2c(c1)N(CC(=O)Nc1ccccc1F)C(=O)C(C)O2 (stereo not drawn) | . | . | . | -2.2 | . | . | . | .
Cc1ccc(C)c(C(C)NC(=S)NCc2ccc(F)cc2)c1 (stereo not drawn) | -21.4 | 5.2 | 2.9 | -8.3 | -16.6 | -20.4 | . | .
CN1OC[C@@H]2CN(S(=O)(=O)c3ccccc3)[C@H](c3ccc(-n4ccnc4)cc3)C[C@@H]21 | . | . | . | 2.2 | . | . | . | .
C[C@@H]1CCCCO[C@H](CN(C)C(=O)Nc2ccccc2)[C@@H](C)CN([C@H](C)CO)C(=O)c2cc(NS(=O)(=O)c3cn(C)cn3)ccc2O1 | . | . | . | 1.3 | . | . | . | .
COc1ccc(S(=O)(=O)N(C)c2ccc(C(=O)N3CCCCC3)cc2)cc1 | -2.7 | -0.7 | 0.0 | -12.9 | 2.6 | -10.4 | . | .
Oc1ccc(/C=N\Nc2cc(N3CCOCC3)nc(N3CCOCC3)n2)c(O)c1 | -3.6 | 14.3* | 0.1 | 33.1 | 10.0 | -1.4 | 35.8* | -0.1
COc1cccc(CNC(=O)C2CCN(S(=O)(=O)c3ccccc3)CC2)c1 | -4.7 | 11.7* | -1.6 | -0.8 | 0.6 | 0.4 | -3.2 | -3.1
